Assay results taken from ChEMBL document CHEMBL4038269, “Design, synthesis and evaluation of novel feruloyl-donepezil hybrids as potential multitarget drugs for the treatment of Alzheimer's disease” (Eur J Med Chem, 2017).
Calls of active or inactive are those of the source. No cut-off for these calls is given here.

Assays:
[1] = target: T1, Nuclear factor erythroid 2-related factor 2 (Homo sapiens) (UniProt Q16236); experiment: Induction of Nrf2 nuclear translocation in human SH-SY5Y cells assessed as Nrf2 binding to antioxidant response element at 20 uM measured after 1 to 6 hrs by TransAM ELISA; format: cell-based; conditions: TDE = time-dependent effect
T1 sequence (whole entry): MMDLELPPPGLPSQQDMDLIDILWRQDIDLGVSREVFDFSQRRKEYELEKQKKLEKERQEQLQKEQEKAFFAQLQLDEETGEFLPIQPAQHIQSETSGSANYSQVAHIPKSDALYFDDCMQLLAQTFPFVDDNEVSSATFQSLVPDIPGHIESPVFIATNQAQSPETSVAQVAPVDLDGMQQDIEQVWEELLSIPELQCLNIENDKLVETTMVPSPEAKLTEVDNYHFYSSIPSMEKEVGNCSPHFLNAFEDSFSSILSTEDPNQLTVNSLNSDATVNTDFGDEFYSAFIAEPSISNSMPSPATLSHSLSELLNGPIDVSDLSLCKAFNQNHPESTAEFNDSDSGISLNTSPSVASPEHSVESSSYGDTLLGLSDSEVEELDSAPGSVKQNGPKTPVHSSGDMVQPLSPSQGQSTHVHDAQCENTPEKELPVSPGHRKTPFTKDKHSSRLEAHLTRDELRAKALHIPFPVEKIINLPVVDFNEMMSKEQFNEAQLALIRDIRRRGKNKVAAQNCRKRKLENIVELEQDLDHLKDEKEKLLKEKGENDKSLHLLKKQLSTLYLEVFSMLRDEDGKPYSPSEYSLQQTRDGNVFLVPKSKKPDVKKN
Outline: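 SH-SY5Y cells seeded at 2×10^6 per 60 mm dish, grown 24 h, then given 20 µM compound for 1-6 h at 37 °C. Nuclear extracts prepared by kit. 20 µg nuclear protein tested for Nrf2 DNA binding by TransAM Nrf2 immunoassay. Expressed as % of control cells; mean ± SD of three experiments. Nrf2-transfected COS-7 cells served as positive control.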

SH-SY5Y = experiment: Copper chelating activity in human SH-SY5Y cells assessed as reduction in CuSO4/H2O2-induced reactive oxygen species formation at 10 to 20 uM after 30 mins by DCFH-DA probe based fluorescence assay; format: functional, cell-based
Outline: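 SH-SY5Y cells seeded at 3 x 10^4 cells/well and preloaded with DCFH-DA (10 µg/mL, 30 min, room temperature). Then given compound (5, 10, 20 µM) with FeSO4/H2O2 or CuSO4/H2O2 for 30 min; metal 25 µM and H2O2 100 µM per figure legend. Fluorescence read at ex 485/em 535 nm, arbitrary units. Mean ± SD of three experiments.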

Mus musculus = experiment: In vivo inhibition of 5-LOX activity in carrageenan-induced Swiss mouse serum at 100 umol/kg, po pretreated for 1 hr followed by carrageenan challenge after 3 hrs by ELISA relative to control; format: functional
Outline: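 Male Swiss mice given oral drug (100 µmol/kg) or vehicle 1 h before intraplantar carrageenan (legend: 400 µg/paw). At 3 h, animals anaesthetised with chloral hydrate and cardiac blood taken. Serum separated (1500 rpm, 20 min) and frozen at -70 °C. COX-1, COX-2 and 5-LOX measured by specific sandwich ELISA at 450 nm. Expressed as % enzymatic activity, mean ± SEM, n=8.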

## COc1cc(/C=C/C(=O)OCC2CCN(Cc3ccccc3)CC2)ccc1O
[1]
  Activity: Tde
SH-SY5Y
  Activity: Active
Mus musculus
  inhibition in vivo at 100 µmol/kg: 30%
